Assays:
Format in all cases: functional
[1] = Cytotoxicity against human NCI/ADR cells by sulforhodamine B assay; details: NCI/ADR-RES; for CC50: read-out: LC50 (the source's name)
In short: (§1)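 Growth of the human tumor cell line was read colorimetrically with sulforhodamine B, following the NCI standard protocol, with doxorubicin as positive control. Compounds were tested at four concentrations in 10-fold dilutions (0.25 to 250). Dose-response curves gave GI50 (the concentration for 50% growth inhibition), TGI (total growth inhibition) and LC50 (50% cell death).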

OVCAR-3 = test: Cytotoxicity against human OVCAR-3 cells by sulforhodamine B assay; details: for CC50: read-out: LC50 (the source's name); in short: as §1
HT-29 = test: Cytotoxicity against human HT-29 cells by sulforhodamine B assay; details: for CC50: read-out: LC50 (the source's name); in short: as §1
UACC-62 = test: Cytotoxicity against human UACC62 cells by sulforhodamine B assay; in short: as §1
[2] = Cytotoxicity against human PCO3 cells by sulforhodamine B assay; details: for CC50: read-out: LC50 (the source's name); in short: as §1
MCF7 = test: Cytotoxicity against human MCF7 cells by sulforhodamine B assay; details: for CC50: read-out: LC50 (the source's name); in short: as §1
NCI-H460 = test: Cytotoxicity against human NCI-H460 cells by sulforhodamine B assay; details: for CC50: read-out: LC50 (the source's name); in short: as §1
K562 = test: Cytotoxicity against human K562 cells by sulforhodamine B assay; details: for CC50: read-out: LC50 (the source's name); in short: as §1

| SMILES | GI50 [1] [µM] | TGI [1] [µM] | CC50 [1] [µM] | GI50 (OVCAR-3) [µM] | TGI (OVCAR-3) [µM] | CC50 (OVCAR-3) [µM] | GI50 (HT-29) [µM] | TGI (HT-29) [µM] | CC50 (HT-29) [µM] | GI50 (UACC-62) [µM] | LC50 (50% cell kill) (UACC-62) [µM] | TGI (UACC-62) [µM] | GI50 [2] [µM] | TGI [2] [µM] | CC50 [2] [µM] | GI50 (MCF7) [µM] | TGI (MCF7) [µM] | CC50 (MCF7) [µM] | GI50 (NCI-H460) [µM] | TGI (NCI-H460) [µM] | other results |
| --- | --- | --- | --- | --- | --- | --- | --- | --- | --- | --- | --- | --- | --- | --- | --- | --- | --- | --- | --- | --- | --- |
| CC1=CC[C@@H]([C@@](C)(O)CCCC(C)(C)NC(=S)N/N=C\c2cccc([N+](=O)[O-])c2)CC1 | 6.72 | 38 | > 100 | 8.51 | 40.8 | > 100 | 14.1 | 57.1 | > 100 | 7.84 | 49.3 | 24.7 | 5.6 | 20.7 | 52.5 | 6.72 | 18.3 | 47.3 | 8.29 | 68.6 | CC50 (NCI-H460): > 100 µM; GI50 (K562): 0.02 µM; TGI (K562): 0.56 µM; CC50 (K562): 12.6 µM |
| CC1=CC[C@@H]([C@@](C)(O)CCCC(C)(C)NC(=S)N/N=C\c2ccc(Cl)cc2)CC1 | 7.58 | 36.4 | > 100 | 6.66 | 12.8 | 40.6 | 7.35 | 22.6 | 47.3 | 7.35 | 40.6 | 13.8 | 7.58 | 22.7 | 48.5 | 6.89 | 15.8 | 44.3 | 8.72 | > 100 | CC50 (NCI-H460): > 100 µM; GI50 (K562): 0.04 µM; TGI (K562): 0.73 µM; CC50 (K562): 10.3 µM |
